Measurements reported in ChEMBL document CHEMBL1145787, “Synthesis and structure-activity relationship of N-substituted 4-arylsulfonylpiperidine-4-hydroxamic acids as novel, orally active matrix metalloproteinase inhibitors for the treatment of osteoarthritis” (J Med Chem, 2003).
Blank lines part the entries; values can stand above or below the molecule they belong to.

Experiments:
[1] = In vivo inhibitory activity against Matrix metalloprotease enzyme by dialysis implant assay, value is relative to activity of CGS-27023 (68+/-5) at 25 mg/kg. po; type: functional
[2] = target: T1, Disintegrin and metalloproteinase domain-containing protein 17 (Homo sapiens, UniProt P78536); assay: Inhibition of Tumor necrosis factor alpha converting enzyme (TACE) at 10 uM
Procedure, shortened: (§1)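 Dose–response curves were not generated when inhibition was below 60% at 10 μM.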

[3] = target: Matrix metalloproteinase-9 (Homo sapiens, UniProt P14780); assay: In vitro inhibitory activity against matrix metalloprotease-9.
[4] = In vivo inhibitory activity against Matrix metalloprotease enzyme by dialysis implant assay, value is relative to activity of CGS-27023 (69+/-2) at 25 mg/kg. po; type: functional
[5] = In vivo inhibition of Matrix metalloprotease enzyme by Sponge-wrapped cartilage assay, value is relative to activity of CGS-27023 (27+/-2) at 25 mg/kg. po. bid; type: functional
[6] = In vivo inhibitory activity against Matrix metalloprotease enzyme by dialysis implant assay, value is relative to activity of CGS-27023 (54+/-2) at 25 mg/kg. po; type: functional
Collagenase 3 = Collagenase 3 (Homo sapiens, UniProt P45452)
[7] = In vivo inhibition of Matrix metalloprotease enzyme by Sponge-wrapped cartilage assay, value is relative to activity of CGS-27023 (25+/-4) at 25 mg/kg. po. bid; type: functional
[8] = In vivo inhibition of Matrix metalloprotease enzyme by Sponge-wrapped cartilage assay, value is relative to activity of CGS-27023 (37+/-5) at 25 mg/kg. po. bid; type: functional
[9] = In vivo inhibitory activity against Matrix metalloprotease enzyme by dialysis implant assay, value is relative to activity of CGS-27023 (58+/-2) at 25 mg/kg. po; type: functional
[10] = In vivo inhibition of Matrix metalloprotease enzyme by Sponge-wrapped cartilage assay, value is relative to activity of CGS-27023 (39+/-3) at 25 mg/kg. po. bid; type: functional
[11] = In vivo inhibitory activity against Matrix metalloprotease enzyme by dialysis implant assay, value is relative to activity of CGS-27023 (51+/-2) at 25 mg/kg. po; type: functional
[12] = In vivo inhibitory activity against Matrix metalloprotease enzyme by dialysis implant assay, value is relative to activity of CGS-27023 (65+/-4) at 25 mg/kg. po; type: functional
[13] = In vivo inhibitory activity against Matrix metalloprotease enzyme by dialysis implant assay, value is relative to activity of CGS-27023 (76+/-2) at 25 mg/kg. po; type: functional
[14] = In vivo inhibitory activity against Matrix metalloprotease enzyme by dialysis implant assay, value is relative to activity of CGS-27023 (38+/-3) at 25 mg/kg. po; type: functional
[15] = target: T2, Interstitial collagenase (Homo sapiens) (UniProt P03956); assay: Inhibition of Matrix metalloprotease-1 at 10 uM; procedure, shortened: as §1
T2 sequence (whole entry): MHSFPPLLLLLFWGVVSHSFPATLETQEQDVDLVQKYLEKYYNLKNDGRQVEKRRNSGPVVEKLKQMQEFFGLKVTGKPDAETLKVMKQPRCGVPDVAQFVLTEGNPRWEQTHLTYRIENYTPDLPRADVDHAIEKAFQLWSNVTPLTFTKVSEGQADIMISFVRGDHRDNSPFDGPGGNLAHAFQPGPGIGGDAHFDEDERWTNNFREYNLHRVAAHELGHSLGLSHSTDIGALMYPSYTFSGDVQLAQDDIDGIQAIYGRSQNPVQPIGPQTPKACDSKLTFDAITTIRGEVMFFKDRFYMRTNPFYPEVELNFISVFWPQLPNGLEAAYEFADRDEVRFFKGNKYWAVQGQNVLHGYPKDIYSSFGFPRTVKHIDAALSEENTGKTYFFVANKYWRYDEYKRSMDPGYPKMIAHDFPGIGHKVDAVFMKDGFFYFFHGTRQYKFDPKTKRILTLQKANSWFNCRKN

[16] = In vivo inhibitory activity against Matrix metalloprotease enzyme by dialysis implant assay, value is relative to activity of CGS-27023 (35+/-4) at 25 mg/kg. po; type: functional
Interstitial collagenase = target: T3, Interstitial collagenase (Homo sapiens, UniProt P03956); assay: In vitro inhibitory activity against matrix metalloprotease-1
T3 sequence (P03956 whole entry): T2 sequence (whole entry)

[17] = target: T1, Disintegrin and metalloproteinase domain-containing protein 17; assay: In vitro inhibitory activity against tumor necrosis factor alpha converting enzyme (TACE).
[18] = In vivo inhibition of Matrix metalloprotease enzyme by Sponge-wrapped cartilage assay, value is relative to activity of RS-130830 (43+/-3) at 25 mg/kg. po. bid; type: functional
[19] = In vivo inhibitory activity against Matrix metalloprotease enzyme by dialysis implant assay, value is relative to activity of CGS-27023 (74+/-2) at 25 mg/kg. po; type: functional
[20] = In vivo inhibition of Matrix metalloprotease enzyme by Sponge-wrapped cartilage assay, value is relative to activity of RS-130830 (39+/-2) at 10 mg/kg. po. bid; type: functional
[21] = In vivo inhibitory activity against Matrix metalloprotease enzyme by dialysis implant assay, value is relative to activity of CGS-27023 (73+/-3) at 25 mg/kg. po; type: functional

T1 sequence (P78536 whole entry, the tested form may be a part): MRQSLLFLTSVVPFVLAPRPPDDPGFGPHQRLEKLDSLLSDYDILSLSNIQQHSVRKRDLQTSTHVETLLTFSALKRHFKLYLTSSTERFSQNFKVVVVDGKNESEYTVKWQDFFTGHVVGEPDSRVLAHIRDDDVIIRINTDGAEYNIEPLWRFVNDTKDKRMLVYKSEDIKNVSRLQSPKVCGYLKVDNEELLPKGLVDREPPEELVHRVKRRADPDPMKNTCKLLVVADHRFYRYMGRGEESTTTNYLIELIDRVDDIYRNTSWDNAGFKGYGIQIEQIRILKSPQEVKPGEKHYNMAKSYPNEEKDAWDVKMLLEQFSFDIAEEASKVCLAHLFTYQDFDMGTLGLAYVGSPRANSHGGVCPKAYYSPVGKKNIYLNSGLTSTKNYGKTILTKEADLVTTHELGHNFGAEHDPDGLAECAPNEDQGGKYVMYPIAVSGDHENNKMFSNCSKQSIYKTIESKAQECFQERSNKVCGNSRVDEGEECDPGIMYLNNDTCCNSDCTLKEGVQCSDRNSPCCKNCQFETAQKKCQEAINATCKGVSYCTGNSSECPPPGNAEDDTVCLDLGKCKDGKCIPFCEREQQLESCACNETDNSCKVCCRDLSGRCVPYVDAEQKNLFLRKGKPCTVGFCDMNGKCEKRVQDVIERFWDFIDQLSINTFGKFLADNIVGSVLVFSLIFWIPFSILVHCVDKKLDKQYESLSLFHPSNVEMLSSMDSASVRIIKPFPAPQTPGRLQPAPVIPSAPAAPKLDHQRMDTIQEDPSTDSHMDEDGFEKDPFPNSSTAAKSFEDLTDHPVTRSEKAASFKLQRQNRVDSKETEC
Matrix metalloproteinase-9, sequence (P14780 whole entry): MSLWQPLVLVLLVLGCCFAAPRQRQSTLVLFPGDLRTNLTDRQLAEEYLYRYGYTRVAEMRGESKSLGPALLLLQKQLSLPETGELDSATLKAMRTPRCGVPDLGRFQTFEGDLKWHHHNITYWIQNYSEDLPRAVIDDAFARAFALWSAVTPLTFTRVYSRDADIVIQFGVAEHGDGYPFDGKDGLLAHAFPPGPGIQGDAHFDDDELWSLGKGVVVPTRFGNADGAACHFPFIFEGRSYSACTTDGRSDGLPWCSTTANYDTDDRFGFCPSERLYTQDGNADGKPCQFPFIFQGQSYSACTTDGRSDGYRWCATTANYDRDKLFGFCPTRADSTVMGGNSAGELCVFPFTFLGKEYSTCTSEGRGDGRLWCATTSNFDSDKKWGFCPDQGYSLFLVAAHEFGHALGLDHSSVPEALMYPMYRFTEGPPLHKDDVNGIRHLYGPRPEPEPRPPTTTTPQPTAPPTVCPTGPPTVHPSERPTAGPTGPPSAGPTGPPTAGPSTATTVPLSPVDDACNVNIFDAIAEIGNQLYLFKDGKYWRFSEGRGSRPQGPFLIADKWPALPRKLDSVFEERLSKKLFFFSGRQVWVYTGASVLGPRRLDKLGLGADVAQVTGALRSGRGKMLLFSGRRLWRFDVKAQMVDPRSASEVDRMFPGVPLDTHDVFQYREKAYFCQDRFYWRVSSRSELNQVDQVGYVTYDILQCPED

Compound: COc1ccc(S(=O)(=O)C2(C(=O)NO)CCN(C(C)C)CC2)cc1
- inhibition in vivo at 25 mg/kg [1]: 49%
- inhibition [2]: 18%

- IC50 [3]: 5 nM
Compound: CCCCOc1ccc(S(=O)(=O)C2(C(=O)NO)CCN(CCCOc3ccccc3)CC2)cc1
- inhibition in vivo at 25 mg/kg [4]: 67%
- inhibition in vivo at 25 mg/kg [5]: 17%

- IC50 [3]: 3 nM
- IC50 (Collagenase 3): 1 nM
Compound: CCCCOc1ccc(S(=O)(=O)C2(C(=O)NO)CCN(Cc3ccc(OC)cc3)CC2)cc1
- inhibition in vivo at 25 mg/kg [6]: 69%
- inhibition in vivo at 25 mg/kg [7]: 17%

- IC50 (Collagenase 3): 2 nM
Compound: COc1ccc(CN2CCC(C(=O)NO)(S(=O)(=O)c3ccc(OC)cc3)CC2)cc1
- inhibition in vivo at 25 mg/kg [8]: 45%
- inhibition in vivo at 25 mg/kg [4]: 75%

Compound: COc1ccc(S(=O)(=O)C2(C(=O)NO)CCN(C)CC2)cc1
- inhibition in vivo at 25 mg/kg [9]: 36%
- inhibition [2]: 20%

- IC50 [3]: 4 nM
- IC50 (Collagenase 3): 1 nM
Compound: CCCCOc1ccc(S(=O)(=O)C2(C(=O)NO)CCN(Cc3ccccc3)CC2)cc1
- inhibition in vivo at 25 mg/kg [10]: 53%
- inhibition in vivo at 25 mg/kg [11]: 80%

Compound: CCCCOc1ccc(S(=O)(=O)C2(C(=O)NO)CCN(Cc3cccc(OCCN4CCOCC4)c3)CC2)cc1
- inhibition in vivo at 25 mg/kg [12]: 27%

- IC50 [3]: 17 nM
- IC50 (Collagenase 3): 2 nM
Compound: COc1ccc(S(=O)(=O)C2(C(=O)NO)CCN(Cc3ccc(C)cc3)CC2)cc1
- inhibition in vivo at 25 mg/kg [13]: 89%

Compound: CCN1CCC(C(=O)NO)(S(=O)(=O)c2ccc(OC)cc2)CC1
- inhibition in vivo at 25 mg/kg [14]: 17%
- inhibition [2]: 25%

- IC50 [3]: 3 nM
- inhibition [15]: 48%
- IC50 (Interstitial collagenase): 40 nM
Compound: O=C(NO)C1(S(=O)(=O)c2ccc(OCc3ccccc3)cc2)CCN(Cc2ccccc2)CC1
- inhibition in vivo at 25 mg/kg [16]: 17%
- IC50 [17]: 416 nM

- inhibition [15]: 50%
- IC50 (Collagenase 3): 2 nM
Compound: CCCCOc1ccc(S(=O)(=O)C2(C(=O)NO)CCN(CCCC)CC2)cc1
- inhibition in vivo at 25 mg/kg [18]: 46%
- inhibition in vivo at 25 mg/kg [19]: 86%

- IC50 [3]: 1 nM
- IC50 (Collagenase 3): 1 nM
- IC50 (Interstitial collagenase): 1070 nM
Compound: CCCCN1CCC(C(=O)NO)(S(=O)(=O)c2ccc(Oc3ccc(Cl)cc3)cc2)CC1
- inhibition in vivo at 10 mg/kg [20]: 69%
- inhibition in vivo at 25 mg/kg [21]: 93%
- IC50 [17]: 301 nM
